Experimental data reported in ChEMBL document CHEMBL5647686, “B cell receptor-induced phosphorylation of Pyk2 and focal adhesion kinase involves integrins and the Rap GTPases and is required for B cell spreading” (J Biol Chem, 2009).
The source made the active and inactive calls. The calls are words filed in the database; no cut-off is given here.

Assays:
[1] = test system: A20; test: Inhibition of anti-Ig-induced tyrosine phosphorylation of ERK in mouse A20 cells under suspension conditions at 0.15 to 5 uM incubated for 45 mins before being stimulated with anti-IgG for 20 mins by immunoblotting; type: cell-based; conditions: dose 0.15-5 µM, time 65.0 min
Procedure, shortened: (§1)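 A20 cells held in suspension in modified HEPES-buffered saline were treated with inhibitor at graded concentrations or DMSO for 45 min, then stimulated with 20 μg/ml anti-IgG for 20 min. Unstimulated controls were kept 45 min plus 20 min without stimulus. Cold lysis buffer was added, and lysates cleared. Pyk2 immunoprecipitates were blotted with 4G10 anti-Tyr(P) and reprobed for Pyk2. Whole lysates were blotted with 4G10 for total phosphotyrosine and for phospho-Erk.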

[2] = test system: A20; test: Inhibition of anti-Ig-induced SRC dependent overall protein tyrosine phosphorylation in mouse A20 cells under suspension conditions at 0.15 to 5 uM incubated for 45 mins before being stimulated with anti-IgG for 20 mins by immunoblotting; type: cell-based; conditions: dose 0.15-5 µM, time 65.0 min; procedure, shortened: as §1
[3] = biological target: Tyrosine-protein kinase SYK (Mus musculus) (UniProt P48025); test: Inhibition of anti-Ig-induced SYK dependent overall protein tyrosine phosphorylation in mouse A20 cells under suspension conditions at 0.15 to 5 uM incubated for 45 mins before being stimulated with anti-IgG for 20 mins by immunoblotting; type: cell-based; conditions: dose 0.15-5 µM, time 65.0 min; procedure, shortened: as §1
[4] = Toxicity in mouse A20 cells by 7-amino-actinomycin D staining; type: cell-based
[5] = biological target: Protein-tyrosine kinase 2-beta (Mus musculus) (UniProt Q9QVP9); test: Inhibition of […] tyrosine phosphorylation of Pyk2 in mouse A20 cells induced by clustering LFA-1 with plate-bound Abs at 2.5 to 5 uM incubated for 45 mins before being stimulated with anti-LFA-1 Abs for 30 mins by immunoblotting; type: cell-based; conditions: dose 2.5-5 µM, time 75.0 min
Procedure, shortened: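 A20 cells pretreated 45 min with inhibitor or DMSO were added for 30 min to wells coated with 2.63 μg/cm² anti-LFA-1 Abs. Lysates were cleared, and Pyk2 or FAK immunoprecipitates were blotted with 4G10 anti-Tyr(P).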

[6] = biological target: Protein-tyrosine kinase 2-beta (Mus musculus) (UniProt Q9QVP9); test: Inhibition of anti-Ig-induced tyrosine phosphorylation of Pyk2 in mouse A20 cells at 0.15 to 5 uM incubated for 45 mins before being stimulated with anti-IgG for 20 mins by immunoblotting; type: cell-based; conditions: dose 0.15-5 µM, time 65.0 min; procedure, shortened: as §1
[7] = biological target: Protein-tyrosine kinase 2-beta (Mus musculus) (UniProt Q9QVP9); test: Inhibition of anti-Ig-induced tyrosine phosphorylation of Pyk2 in mouse A20 cells plated on collagen/fibronectin ECM at 0.15 to 5 uM incubated for 45 mins before being stimulated with anti-IgG for 20 mins by immunoblotting; type: cell-based; conditions: dose 0.15-5 µM, time 65.0 min
[8] = test system: A20; test: Inhibition of anti-IgG-induced B-cell spreading in mouse A20 cells plated on fibronectin assessed as reduction in number of A20 cells that developed an elongated and spread morphology at 2.5 uM for 1 to 4 hrs by immunofluorescence assay; type: functional, cell-based; conditions: time 1-4 hrs
Procedure, shortened: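 A20 cells pretreated 45 min with DMSO or 2.5 μm inhibitor in RPMI 1640 with 2% FCS, plated at 37 °C on wells coated with 2.63 μg/cm² fibronectin (BSA-blocked), and stimulated with 10 μg/ml soluble anti-IgG for 1, 2 or 4 h. Phase-dark cells with elongated or irregular shape counted as spread. Percentage of adherent cells; >150 cells counted per experiment, three experiments; one-tailed paired t test.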

[9] = test system: A20; test: Inhibition of anti-Ig-induced tyrosine phosphorylation of FAK in mouse A20 cells plated on collagen/fibronectin ECM conditions at 0.15 to 5 uM incubated for 45 mins before being stimulated with anti-IgG for 20 mins by immunoblotting; type: cell-based; conditions: dose 0.15-5 µM, time 65.0 min
[10] = test system: A20; test: Inhibition of LFA-1 Ab-induced B-cell spreading in mouse A20 cells plated on anti-LFA-1 Ab coated plates at 2.5 uM for 1 to 3 hrs by immunofluorescence assay; type: functional, cell-based; conditions: time 1-3 hrs
Procedure, shortened: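 A20 B lymphoma cells pretreated 45 min with DMSO or 2.5 μm inhibitor, then added to wells coated overnight at 4 °C with 2.63 μg/cm² rat anti-mouse LFA-1 mAb and blocked with 2% BSA/PBS. Incubated at 37 °C in RPMI 1640 with 2% FCS for 1 or 3 h. Cells scored as spread when phase dark, elongated or irregular with membrane processes. Percentage of adherent cells spread; mean ± S.E., >150 cells per experiment, three experiments; one-tailed paired t test vs DMSO.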

Sequence of Protein-tyrosine kinase 2-beta (Mus musculus) (Q9QVP9 whole entry, looked up): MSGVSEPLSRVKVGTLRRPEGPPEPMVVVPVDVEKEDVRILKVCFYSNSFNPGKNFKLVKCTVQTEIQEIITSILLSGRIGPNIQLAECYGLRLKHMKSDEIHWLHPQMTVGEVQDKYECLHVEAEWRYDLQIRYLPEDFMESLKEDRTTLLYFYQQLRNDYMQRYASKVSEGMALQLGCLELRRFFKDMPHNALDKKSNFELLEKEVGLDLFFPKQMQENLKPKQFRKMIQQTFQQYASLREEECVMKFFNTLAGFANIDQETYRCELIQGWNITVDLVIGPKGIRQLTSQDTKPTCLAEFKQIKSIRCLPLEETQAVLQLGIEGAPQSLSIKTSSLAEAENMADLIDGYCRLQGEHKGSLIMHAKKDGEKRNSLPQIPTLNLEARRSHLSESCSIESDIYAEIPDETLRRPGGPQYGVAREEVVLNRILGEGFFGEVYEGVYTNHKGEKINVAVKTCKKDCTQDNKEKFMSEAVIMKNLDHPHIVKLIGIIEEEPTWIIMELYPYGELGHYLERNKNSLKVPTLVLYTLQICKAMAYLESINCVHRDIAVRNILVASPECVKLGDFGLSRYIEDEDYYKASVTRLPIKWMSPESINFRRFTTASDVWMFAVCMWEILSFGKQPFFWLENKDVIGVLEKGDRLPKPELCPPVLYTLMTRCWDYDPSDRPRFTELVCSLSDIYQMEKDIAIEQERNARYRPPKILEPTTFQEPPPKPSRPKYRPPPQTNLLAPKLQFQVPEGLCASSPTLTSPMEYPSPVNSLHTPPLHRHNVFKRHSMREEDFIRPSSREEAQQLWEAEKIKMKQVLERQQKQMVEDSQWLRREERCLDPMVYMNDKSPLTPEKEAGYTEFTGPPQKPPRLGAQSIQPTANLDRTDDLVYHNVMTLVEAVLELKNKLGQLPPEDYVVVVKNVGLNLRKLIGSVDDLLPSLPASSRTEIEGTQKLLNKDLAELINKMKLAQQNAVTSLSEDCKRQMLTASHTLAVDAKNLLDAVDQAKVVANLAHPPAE
Sequence of Tyrosine-protein kinase SYK (Mus musculus) (P48025 whole entry, looked up): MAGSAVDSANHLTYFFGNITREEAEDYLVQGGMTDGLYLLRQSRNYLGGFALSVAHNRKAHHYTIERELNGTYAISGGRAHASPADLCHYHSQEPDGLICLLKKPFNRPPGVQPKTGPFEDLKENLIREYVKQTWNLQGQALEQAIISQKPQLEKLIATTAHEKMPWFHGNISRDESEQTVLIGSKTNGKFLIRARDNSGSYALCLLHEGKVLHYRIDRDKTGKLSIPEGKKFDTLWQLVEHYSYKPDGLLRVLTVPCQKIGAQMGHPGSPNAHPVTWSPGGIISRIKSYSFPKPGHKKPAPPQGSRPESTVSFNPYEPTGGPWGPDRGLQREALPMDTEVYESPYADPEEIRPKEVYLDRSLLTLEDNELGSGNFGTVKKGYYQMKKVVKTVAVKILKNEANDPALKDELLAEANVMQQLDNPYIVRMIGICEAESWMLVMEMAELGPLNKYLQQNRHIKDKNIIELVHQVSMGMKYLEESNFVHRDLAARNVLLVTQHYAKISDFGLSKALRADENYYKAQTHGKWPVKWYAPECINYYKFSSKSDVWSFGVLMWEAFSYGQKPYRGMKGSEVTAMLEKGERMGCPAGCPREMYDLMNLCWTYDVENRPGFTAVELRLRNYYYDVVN

inhibition [3]: inactive | inhibition [5]: Active | inhibition [6]: Active | inhibition [7]: Active
SMILES: CN(c1ccccc1CNc1nc(Nc2ccc3c(c2)CC(=O)N3)ncc1C(F)(F)F)S(C)(=O)=O
inhibition [1]: inactive | inhibition [2]: inactive | Activity [4]: Non-Toxic | inhibition [8]: Active | inhibition [9]: Active | inhibition [10]: Active
